Measured values reported in ChEMBL document CHEMBL1135628, “Potent and long-acting corticotropin releasing factor (CRF) receptor 2 selective peptide competitive antagonists” (J Med Chem, 2002).

Key:
[1] = biological target: T1, Corticotropin-releasing factor receptor 1 (Homo sapiens, UniProt P34998); assay: Inhibition of recombinant corticotropin releasing factor receptor 1 assayed using nonselective [125I]-labeled agonist [Tyr0,Glu1,Nle17]-sauvagine
T1 sequence (P34998 whole entry): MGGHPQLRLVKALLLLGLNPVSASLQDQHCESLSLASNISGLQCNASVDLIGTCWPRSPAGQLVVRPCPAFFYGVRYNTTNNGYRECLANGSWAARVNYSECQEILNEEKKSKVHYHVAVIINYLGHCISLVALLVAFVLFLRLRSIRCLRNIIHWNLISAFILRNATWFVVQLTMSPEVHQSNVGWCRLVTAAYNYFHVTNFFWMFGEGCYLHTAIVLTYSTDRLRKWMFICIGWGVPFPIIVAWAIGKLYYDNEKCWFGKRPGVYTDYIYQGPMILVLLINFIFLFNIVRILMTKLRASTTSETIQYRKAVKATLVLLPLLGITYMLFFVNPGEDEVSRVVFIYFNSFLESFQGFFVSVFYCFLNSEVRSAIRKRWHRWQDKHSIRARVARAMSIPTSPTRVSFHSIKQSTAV
Method in brief: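 Crude plasma membranes from stable CHO lines expressing hCRF1 or mCRF2β, stored in 10% sucrose at -80 °C. Incubated 90 min at room temperature, then washed and filtered. IC50 taken from one representative assay, repeated at least twice.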

[2] = biological target: Corticotropin-releasing factor receptor 2 (Mus musculus) (UniProt Q60748); assay: Inhibition of recombinant mouse corticotropin releasing factor receptor 2 beta (CRF2beta) assayed using nonselective [125I]-labeled agonist [Tyr0,Glu1,Nle17]-sauvagine as radioligand
Sequence of Corticotropin-releasing factor receptor 2 (Mus musculus) (Q60748 whole entry, looked up): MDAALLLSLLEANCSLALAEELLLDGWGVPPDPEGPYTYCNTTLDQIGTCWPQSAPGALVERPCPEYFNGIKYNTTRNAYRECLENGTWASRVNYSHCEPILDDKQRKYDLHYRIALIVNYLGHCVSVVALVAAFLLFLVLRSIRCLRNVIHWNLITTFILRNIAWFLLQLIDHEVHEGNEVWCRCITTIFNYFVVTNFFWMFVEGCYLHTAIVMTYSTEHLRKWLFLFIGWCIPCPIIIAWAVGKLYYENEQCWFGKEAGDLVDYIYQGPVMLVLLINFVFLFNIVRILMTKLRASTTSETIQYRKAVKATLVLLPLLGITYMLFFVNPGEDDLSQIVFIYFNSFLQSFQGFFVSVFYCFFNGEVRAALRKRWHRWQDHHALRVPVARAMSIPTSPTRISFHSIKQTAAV

IC50 [1]: > 100 nM
IC50 [2]: 17.8 nM
Structure (SMILES): CCCC[C@H](NC(=O)[C@H](CCCCN)NC(=O)[C@H](CCCN=C(N)N)NC(=O)[C@H](CC(C)C)NC(=O)[C@](C)(CC(C)C)NC(=O)[C@H](Cc1c[nH]cn1)NC(=O)[C@@H](Cc1ccccc1)NC(=O)[C@H](CO)NC(=O)[C@H](CC(C)C)NC(=O)[C@H](CC(=O)O)NC(C)=O)C(=O)N[C@H](C(=O)N[C@@H](CCC(=O)O)C(=O)N[C@H](C(=O)N[C@@H](CCC(=O)O)C(=O)N[C@@H](CCCCN)C(=O)N[C@@H](CCC(N)=O)C(=O)N[C@@H](CCC(=O)O)C(=O)N[C@@H](CCCCN)C(=O)N[C@@H](CCC(=O)O)C(=O)N[C@@H](CCCCN)C(=O)N[C@@H](CCC(N)=O)C(=O)N[C@@H](CCC(N)=O)C(=O)N[C@@H](C)C(=O)N[C@@H](C)C(=O)N[C@@H](CC(N)=O)C(=O)N[C@@H](CC(N)=O)C(=O)N[C@H]1CCC(=O)NCCCC[C@@H](C(=O)N[C@@H](CC(=O)O)C(=O)N[C@@](C)(CC(C)C)C(=O)N[C@H](C(N)=O)[C@@H](C)CC)NC(=O)[C@H](CC(C)C)NC(=O)[C@H](CC(C)C)NC1=O)[C@@H](C)CC)[C@@H](C)CC
